Values belong to the compound of their own block, whether it stands above or below them.
Columns and labels:
[1] = molecular target: T1, Vascular endothelial growth factor receptor 2 (Homo sapiens, UniProt P35968); assay: Inhibition of KDR using 1 mM ATP by HTRF assay
Aurora kinase B [2] = molecular target: T2, Aurora kinase B (Homo sapiens, UniProt Q96GD4); assay: Inhibition of Aurora B using 1 mM ATP by HTRF assay
Mus musculus = assay: In vivo inhibition of KDR in po dosed mouse assessed as estradiol-induced uterine edema; format: functional
Aurora kinase B [3] = molecular target: T2, Aurora kinase B; details: NCI-H1229
[4] = molecular target: T1, Vascular endothelial growth factor receptor 2; assay: Inhibition of human KDR phosphorylation expressed in mouse NIH3T3 cells; format: cell-based
Cytochrome P450 3A4 [5] = molecular target: T3, Cytochrome P450 3A4 (Homo sapiens, UniProt P08684); assay: Inhibition of CYP3A4; format: ADME
Cytochrome P450 3A4 [6] = molecular target: T3, Cytochrome P450 3A4; assay: Inhibition of CYP3A4 up to 10 uM; format: ADME
[7] = Half life in CD1 (ICR) mouse at 3 mg/kg, iv; format: ADME, organism-based; set-up: dose 3 mg/kg, route intravenous; details: in vivo
[8] = Volume of distribution in CD1 (ICR) mouse at 3 mg/kg, iv; format: ADME, organism-based; set-up: dose 3 mg/kg, route intravenous; details: in vivo
[9] = Clearance in CD1 (ICR) mouse at 3 mg/kg, iv; format: ADME, organism-based; set-up: dose 3 mg/kg, route intravenous; details: in vivo
[10] = AUC in CD1 (ICR) mouse at 10 mg/kg, po; format: ADME, organism-based; set-up: dose 10 mg/kg, route oral; details: plasma
[11] = Oral bioavailability in CD1 (ICR) mouse at 10 mg/kg; format: ADME, organism-based; details: in vivo
[12] = molecular target: Voltage-gated inwardly rectifying potassium channel KCNH2 (Homo sapiens, UniProt Q12809); assay: Inhibition of human Erg by patch clamp assay in absence of plasma protein
Canis familiaris [13] = species: Canis familiaris; assay: Cardiotoxicity in dog assessed as QT prolongation time at 32.1 uM plasma concentration; format: toxicity, organism-based, Canis lupus familiaris
Canis familiaris [14] = species: Canis familiaris; assay: Cardiotoxicity in dog assessed as QT prolongation time at 117 uM plasma concentration; format: toxicity, organism-based, Canis lupus familiaris
[15] = Lipophilicity, log D of the compound at pH 7; format: physicochemical; details: buffer
[16] = Aqueous solubility of the compound; format: physicochemical; details: buffer
Summary of the method: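 Aqueous solubility was measured across the physiological pH range.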

[17] = Protein binding in rat; format: ADME, organism-based; details: plasma, read-out: PB
[18] = Protein binding in mouse; format: ADME, organism-based; details: plasma, read-out: PB
[19] = Protein binding in dog; format: ADME, organism-based, Canis lupus familiaris; details: plasma, read-out: PB
[20] = Plasma clearance in rat; format: ADME, organism-based
[21] = Plasma clearance in mouse; format: ADME, organism-based
[22] = Plasma clearance in dog; format: ADME, organism-based, Canis lupus familiaris
[23] = Volume of distribution at steady state in rat; format: ADME, organism-based; details: in vivo, read-out: Vdss
[24] = Volume of distribution at steady state in mouse; format: ADME, organism-based; details: in vivo, read-out: Vdss
[25] = Volume of distribution at steady state in dog; format: ADME, organism-based, Canis lupus familiaris; details: in vivo, read-out: Vdss
[26] = Half life in rat; format: ADME, organism-based; details: in vivo
[27] = Half life in mouse; format: ADME, organism-based; details: in vivo
[28] = Half life in dog; format: ADME, organism-based, Canis lupus familiaris; details: in vivo
HT-1080 = assay: Antitumor activity against human HT1080 cells xenografted in mouse assessed as tumor growth inhibition at 10 mg/kg, po qd; format: functional; details: read-out: GI

T2 sequence (Q96GD4 whole entry): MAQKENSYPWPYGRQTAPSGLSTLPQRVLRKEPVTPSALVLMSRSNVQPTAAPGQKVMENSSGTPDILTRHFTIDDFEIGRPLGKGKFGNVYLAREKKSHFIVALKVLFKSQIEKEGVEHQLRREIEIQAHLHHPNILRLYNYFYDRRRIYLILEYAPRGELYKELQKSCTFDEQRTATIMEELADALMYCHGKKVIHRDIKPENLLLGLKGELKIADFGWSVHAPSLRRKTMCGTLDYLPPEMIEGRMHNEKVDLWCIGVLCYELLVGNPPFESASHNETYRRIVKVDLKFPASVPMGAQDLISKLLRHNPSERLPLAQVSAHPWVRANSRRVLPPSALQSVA
T1 sequence (P35968 whole entry): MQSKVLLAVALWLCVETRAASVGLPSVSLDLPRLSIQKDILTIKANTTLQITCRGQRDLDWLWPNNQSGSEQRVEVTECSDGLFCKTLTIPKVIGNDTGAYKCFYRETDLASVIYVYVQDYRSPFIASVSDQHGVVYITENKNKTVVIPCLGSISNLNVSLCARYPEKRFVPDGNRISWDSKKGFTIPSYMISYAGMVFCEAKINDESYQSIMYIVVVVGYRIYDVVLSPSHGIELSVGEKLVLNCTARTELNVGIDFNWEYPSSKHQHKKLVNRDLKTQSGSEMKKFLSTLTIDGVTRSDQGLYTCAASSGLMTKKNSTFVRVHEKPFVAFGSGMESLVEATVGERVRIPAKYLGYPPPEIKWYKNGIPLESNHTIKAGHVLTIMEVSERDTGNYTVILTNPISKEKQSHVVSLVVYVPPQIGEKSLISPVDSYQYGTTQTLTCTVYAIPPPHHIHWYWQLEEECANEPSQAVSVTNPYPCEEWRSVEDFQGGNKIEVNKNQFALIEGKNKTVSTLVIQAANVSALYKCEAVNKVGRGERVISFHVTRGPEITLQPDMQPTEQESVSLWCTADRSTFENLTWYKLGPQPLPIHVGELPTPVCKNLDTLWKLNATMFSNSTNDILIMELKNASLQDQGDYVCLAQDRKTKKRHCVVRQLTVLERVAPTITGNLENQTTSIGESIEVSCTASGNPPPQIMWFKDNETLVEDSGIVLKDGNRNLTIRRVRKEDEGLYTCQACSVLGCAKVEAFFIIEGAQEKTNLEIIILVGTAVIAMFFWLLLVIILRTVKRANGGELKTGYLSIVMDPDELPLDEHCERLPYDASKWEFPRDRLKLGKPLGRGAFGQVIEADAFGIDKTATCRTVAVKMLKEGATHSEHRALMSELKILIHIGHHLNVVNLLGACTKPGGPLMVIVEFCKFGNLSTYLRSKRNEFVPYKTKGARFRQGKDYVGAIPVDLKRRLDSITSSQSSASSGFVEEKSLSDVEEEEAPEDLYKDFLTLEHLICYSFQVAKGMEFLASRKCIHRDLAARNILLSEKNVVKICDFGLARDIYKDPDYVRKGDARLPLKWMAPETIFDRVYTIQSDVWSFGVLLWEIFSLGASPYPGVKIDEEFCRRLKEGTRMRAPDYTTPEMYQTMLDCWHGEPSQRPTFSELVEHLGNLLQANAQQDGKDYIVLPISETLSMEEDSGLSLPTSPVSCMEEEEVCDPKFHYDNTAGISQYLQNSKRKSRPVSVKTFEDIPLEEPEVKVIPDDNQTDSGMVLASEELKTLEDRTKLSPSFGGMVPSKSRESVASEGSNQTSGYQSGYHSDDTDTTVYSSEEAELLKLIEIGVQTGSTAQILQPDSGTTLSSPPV
T3 sequence (P08684 whole entry): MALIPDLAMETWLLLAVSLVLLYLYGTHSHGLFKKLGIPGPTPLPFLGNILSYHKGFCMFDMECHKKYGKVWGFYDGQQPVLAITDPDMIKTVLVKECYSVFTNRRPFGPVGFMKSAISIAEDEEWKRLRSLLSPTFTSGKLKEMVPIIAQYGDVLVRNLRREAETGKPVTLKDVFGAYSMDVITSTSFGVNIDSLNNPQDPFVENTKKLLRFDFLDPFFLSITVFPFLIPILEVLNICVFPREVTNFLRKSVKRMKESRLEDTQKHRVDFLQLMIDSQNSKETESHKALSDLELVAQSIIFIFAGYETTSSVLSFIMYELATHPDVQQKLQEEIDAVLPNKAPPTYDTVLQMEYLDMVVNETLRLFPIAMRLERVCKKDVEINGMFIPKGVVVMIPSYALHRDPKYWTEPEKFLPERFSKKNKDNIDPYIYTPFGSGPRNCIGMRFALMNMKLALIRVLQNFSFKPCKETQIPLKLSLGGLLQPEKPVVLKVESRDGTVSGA
Chain of Voltage-gated inwardly rectifying potassium channel KCNH2 (Q12809 whole entry): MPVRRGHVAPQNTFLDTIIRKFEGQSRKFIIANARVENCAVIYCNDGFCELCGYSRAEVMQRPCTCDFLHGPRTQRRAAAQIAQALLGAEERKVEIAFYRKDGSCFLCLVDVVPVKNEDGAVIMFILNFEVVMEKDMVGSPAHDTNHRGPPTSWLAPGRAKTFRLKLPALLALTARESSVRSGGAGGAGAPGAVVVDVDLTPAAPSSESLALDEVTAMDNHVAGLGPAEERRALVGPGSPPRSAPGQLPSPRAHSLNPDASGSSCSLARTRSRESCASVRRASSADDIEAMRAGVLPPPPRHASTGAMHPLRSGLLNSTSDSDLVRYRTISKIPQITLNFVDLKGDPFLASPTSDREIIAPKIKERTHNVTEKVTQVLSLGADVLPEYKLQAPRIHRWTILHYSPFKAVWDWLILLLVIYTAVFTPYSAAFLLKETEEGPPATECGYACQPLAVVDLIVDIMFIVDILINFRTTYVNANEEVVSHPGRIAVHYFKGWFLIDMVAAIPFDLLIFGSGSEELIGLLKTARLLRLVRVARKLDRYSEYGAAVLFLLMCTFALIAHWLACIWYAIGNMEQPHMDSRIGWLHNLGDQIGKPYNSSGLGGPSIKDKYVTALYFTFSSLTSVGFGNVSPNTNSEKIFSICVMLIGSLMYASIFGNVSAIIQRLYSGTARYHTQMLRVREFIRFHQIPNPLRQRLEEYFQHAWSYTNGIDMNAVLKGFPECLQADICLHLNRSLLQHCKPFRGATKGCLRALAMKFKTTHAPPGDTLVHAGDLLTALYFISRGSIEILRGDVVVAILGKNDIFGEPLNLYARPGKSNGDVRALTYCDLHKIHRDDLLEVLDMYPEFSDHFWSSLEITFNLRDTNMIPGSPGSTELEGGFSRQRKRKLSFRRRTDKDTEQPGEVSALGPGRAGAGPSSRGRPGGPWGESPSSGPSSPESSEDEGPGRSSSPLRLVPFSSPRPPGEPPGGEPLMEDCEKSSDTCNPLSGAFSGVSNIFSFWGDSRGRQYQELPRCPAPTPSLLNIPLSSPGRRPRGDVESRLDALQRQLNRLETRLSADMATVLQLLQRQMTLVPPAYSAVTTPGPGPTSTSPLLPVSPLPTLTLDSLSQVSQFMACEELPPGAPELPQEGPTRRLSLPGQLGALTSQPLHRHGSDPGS

SMILES: CNC(=O)/C=C/c1cnc(N)c2c(-c3ccc(NC(=O)Nc4cccc(C)c4)cc3)csc12
- IC50 [1]: 6 nM
- IC50 (Aurora kinase B [2]): 80 nM
- IC50 [4]: 22 nM
- EC15 (Aurora kinase B [3]): 87 nM

SMILES: Nc1ncc(-c2cnn(CCO)c2)c2scc(-c3ccc(NC(=O)Nc4cccc(F)c4)cc3)c12 [ILORASERTIB]
- ED50 (Mus musculus): 3.2 mg/kg
- IC50 (Cytochrome P450 3A4 [5]): > 30000 nM
- inhibition (INH) (Cytochrome P450 3A4 [6]): < 20%
- half-life [7]: 4.7 h
- Vd [8]: 1.7 L/kg
- clearance [9]: 5 mL/min/kg
- AUC [10]: 18600 ng·h/mL
- bioavailability [11]: 47%
- IC50 [12]: 1000 nM
- Time (Canis familiaris [13]): 11 ms
- Time (Canis familiaris [14]): 25 ms
- logD [15]: 4.5
- solubility [16]: < 78 µM
- fraction unbound [17]: < 0.01
- fraction unbound [18]: < 0.01
- fraction unbound [19]: < 0.01
- clearance [20]: < 5 mL/min/kg
- clearance [21]: < 5 mL/min/kg
- clearance [22]: < 5 mL/min/kg
- Vd [23]: 0.4 L/kg
- Vd [24]: 0.4 L/kg
- Vd [25]: 0.4 L/kg
- half-life [26]: 4 h
- half-life [27]: 4 h
- half-life [28]: 4 h
- EC15 (Aurora kinase B [3]): 12 nM

SMILES: CC(C)CCn1cc(-c2cnc(N)c3c(-c4ccc(NC(=O)Nc5cccc(F)c5)cc4)csc23)cn1
- IC50 [1]: 25 nM
- IC50 (Aurora kinase B [2]): 529 nM

SMILES: Cc1cccc(NC(=O)Nc2ccc(-c3csc4c(-c5ccccc5)cnc(N)c34)cc2)c1
- IC50 (Aurora kinase B [2]): 3280 nM

SMILES: CCCn1cc(-c2cnc(N)c3c(-c4ccc(NC(=O)Nc5cccc(F)c5)cc4)csc23)cn1
- IC50 (Aurora kinase B [2]): 31 nM
- ED50 (Mus musculus): 1.5 mg/kg
- inhibition (INH) (Cytochrome P450 3A4 [6]): < 20%
- half-life [7]: 0.8 h
- Vd [8]: 1.2 L/kg
- clearance [9]: 16.7 mL/min/kg
- AUC [10]: 5260 ng·h/mL
- bioavailability [11]: 52%
- inhibition in vivo at 10 mg/kg (HT-1080): > 70%
- EC15 (Aurora kinase B [3]): 4 nM

SMILES: Cc1cccc(NC(=O)Nc2ccc(-c3csc4c(C#CCN(C)C)cnc(N)c34)cc2)c1
- IC50 (Aurora kinase B [2]): 11 nM
- EC15 (Aurora kinase B [3]): 141 nM

SMILES: CNC(=O)c1cnc(N)c2c(-c3ccc(NC(=O)Nc4cccc(C)c4)cc3)csc12
- IC50 (Aurora kinase B [2]): 13 nM
- IC50 [4]: 1 nM
- EC15 (Aurora kinase B [3]): 46 nM

SMILES: CC(C)Cn1cc(-c2cnc(N)c3c(-c4ccc(NC(=O)Nc5cccc(F)c5)cc4)csc23)cn1
- IC50 [1]: 25 nM
- IC50 (Aurora kinase B [2]): 177 nM
- ED50 (Mus musculus): 1.1 mg/kg
- EC15 (Aurora kinase B [3]): 355 nM

SMILES: Cc1cccc(NC(=O)Nc2ccc(-c3csc4c(-c5ccoc5)cnc(N)c34)cc2)c1
- IC50 [1]: 8 nM
- IC50 (Aurora kinase B [2]): 100 nM
- IC50 [4]: 14 nM
- EC15 (Aurora kinase B [3]): > 300 nM

SMILES: Cc1cccc(NC(=O)Nc2ccc(-c3csc4c(-c5cc[nH]c5)cnc(N)c34)cc2)c1
- IC50 [1]: 4 nM
- IC50 (Aurora kinase B [2]): 68 nM
- IC50 [4]: 1 nM
- EC15 (Aurora kinase B [3]): 389 nM

The next lines start with results.

- IC50 [1]: 7 nM
- IC50 (Aurora kinase B [2]): 70 nM
- EC15 (Aurora kinase B [3]): 18 nM
SMILES: Cn1cc(-c2cnc(N)c3c(-c4ccc(NC(=O)Nc5cccc(Cl)c5)cc4)csc23)cn1
- ED50 (Mus musculus): 2 mg/kg

- IC50 [1]: 8 nM
- IC50 (Aurora kinase B [2]): 48 nM
- EC15 (Aurora kinase B [3]): 27 nM
SMILES: Cn1cc(-c2cnc(N)c3c(-c4ccc(NC(=O)Nc5ccc(Cl)cc5)cc4)csc23)cn1
- ED50 (Mus musculus): 0.3 mg/kg

- IC50 [1]: 3 nM
- IC50 (Aurora kinase B [2]): 17 nM
- EC15 (Aurora kinase B [3]): 12 nM
SMILES: Cn1cc(-c2cnc(N)c3c(-c4ccc(NC(=O)Nc5ccc(OC(F)(F)F)cc5)cc4)csc23)cn1
- ED50 (Mus musculus): 2.6 mg/kg

- IC50 [1]: 6 nM
- IC50 (Aurora kinase B [2]): 52 nM
- EC15 (Aurora kinase B [3]): > 100 nM
SMILES: COc1ccccc1NC(=O)Nc1ccc(-c2csc3c(-c4cnn(C)c4)cnc(N)c23)cc1
- ED50 (Mus musculus): 8 mg/kg

- IC50 [1]: 2 nM
- IC50 (Aurora kinase B [2]): 8 nM
- EC15 (Aurora kinase B [3]): 2 nM
SMILES: Cc1ccccc1NC(=O)Nc1ccc(-c2csc3c(-c4cnn(C)c4)cnc(N)c23)cc1
- ED50 (Mus musculus): 3.5 mg/kg
